Laboratory results: ChEMBL document CHEMBL2384906, “Biological activity, design, synthesis and structure activity relationship of some novel derivatives of curcumin containing sulfonamides” (Eur J Med Chem, 2013)

Test system: Mus musculus
Assay: Antiinflammatory activity in mouse assessed as inhibition of carrageenan-induced increase in paw volume at 100 mg/kg, ip administered 1 hr prior to carrageenan challenge measured after 3 hrs relative to control
Assay type: functional
Settings: route intraperitoneal
Procedure, shortened: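 Mice were fasted 2 h and placed in groups of five. Controls received saline i.p. Phenylbutazone was given at 100 mg/kg i.p., curcumin at 200 mg/kg i.p., and derivatives at 200 mg/kg. After 1 h, 0.1 mL of 1% carrageenan in saline was injected subplantar into the right hind paw. Paw volume was followed by plethysmometer for 3 h, and % inhibition was calculated as (Vc − Vt)/Vc × 100.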

## CCCCC1C(=O)N(c2ccccc2)N(c2ccccc2)C1=O [PHENYLBUTAZONE]
  inhibition in vivo at 100 mg/kg: 70.9%
